A selection: hits, their analogues and other compounds. The true share with any hit is near 0.86%.
TNAP act hi DEA = TNAP (human) activation, high acceptor. P05186. purified TNAP, CDP-star luminescence, 1 M DEA, 30 min; stronger effect = higher value; 0 = EDTA background, 1 = DMSO-only activity. activation factor at 20 µM. 200,000 tested, under 10 active. AID 1136;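 active = activation factor at least 2 at 20 µM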
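Assay system: human TNAP; Input: enzyme diluted 1/800 final; Reagent: CDP-star luminogenic substrate at 100 µM final; Timing: 30 min, room temperature; Signal: luminescence; Evaluation: TNAP activation factor scaled between EDTA and DMSO control wells.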
TNAP inh noacc = TNAP (human) inhibition, acceptor-free conditions | purified TNAP, CDP-star luminescence, 30 min | 200,000 compounds, 0.26% hits | AID 1012 | inhibition, % at 20 µM | P05186;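 active = tissue-nonspecific alkaline phosphatase inhibition above about 50% at 20 µM in the single-dose screen, limit read from the data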;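 also: 0% = DMSO negative control and 100% = EDTA positive control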
TNAP inh hiacc = blocks human TNAP under high phosphate acceptor concentration | purified TNAP, CDP-star luminescence, 1 M DEA | inhibition, % at 20 µM | 200,000 compounds, 0.03% hits;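 active = over 50% inhibition of tissue-nonspecific alkaline phosphatase at 20 µM in the single-dose screen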;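 also: plate controls were DMSO wells for no effect and EDTA-quenched wells as full inhibition for full effect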
PERK inhibitor = human PERK inhibition, primary cell-based screen; Q9NZJ5; CHO PERK-DD fusion, SEAP luminescence translation reporter; inhibition, % at 5.6 µM; 220,000 compounds, 0.17% hits; AID 1416;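 active = inhibition above the mean inhibition of all tested compounds plus 3 SD, set separately per screening campaign, cut at about 2.9% in these data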;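 also: PERK kinase domain activated by AP20187 dimerizer at 100 nM; 0% = DMSO with dimerizer and 100% = rapamycin at 8.4 µM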
Redox H2O2 prof = compounds producing H2O2 with reducing agent – biochemical, NIH compound library profiling, artefact control for MLSCN library redox annotation, primary screen; DTT-dependent redox cycling H2O2, phenol red/HRP absorbance; 100% = 100 µM peroxide control, 0% = buffer; activation, % at 10 µM; 200,000 compounds, 0.03% hits;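 active = activation of at least 50% relative to the plate's high and low controls in the primary single-dose screen; inactive = activation below 50%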;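 also: compound incubated with DTT at 0.8 mM final as the reducing agent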
p97 inhibitor = inhibitors of human p97 ATPase; P55072; recombinant p97 ATPase, Kinase-Glo ATP luminescence, 3 h; inhibition, % at 8 µM; 220,000 compounds, 0.42% hits; AID 1481; in the data active = inhibition above about 15%;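 also: 0% = DMSO vehicle and 100% = wells lacking enzyme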
Target sequence (P55072 whole entry, looked up): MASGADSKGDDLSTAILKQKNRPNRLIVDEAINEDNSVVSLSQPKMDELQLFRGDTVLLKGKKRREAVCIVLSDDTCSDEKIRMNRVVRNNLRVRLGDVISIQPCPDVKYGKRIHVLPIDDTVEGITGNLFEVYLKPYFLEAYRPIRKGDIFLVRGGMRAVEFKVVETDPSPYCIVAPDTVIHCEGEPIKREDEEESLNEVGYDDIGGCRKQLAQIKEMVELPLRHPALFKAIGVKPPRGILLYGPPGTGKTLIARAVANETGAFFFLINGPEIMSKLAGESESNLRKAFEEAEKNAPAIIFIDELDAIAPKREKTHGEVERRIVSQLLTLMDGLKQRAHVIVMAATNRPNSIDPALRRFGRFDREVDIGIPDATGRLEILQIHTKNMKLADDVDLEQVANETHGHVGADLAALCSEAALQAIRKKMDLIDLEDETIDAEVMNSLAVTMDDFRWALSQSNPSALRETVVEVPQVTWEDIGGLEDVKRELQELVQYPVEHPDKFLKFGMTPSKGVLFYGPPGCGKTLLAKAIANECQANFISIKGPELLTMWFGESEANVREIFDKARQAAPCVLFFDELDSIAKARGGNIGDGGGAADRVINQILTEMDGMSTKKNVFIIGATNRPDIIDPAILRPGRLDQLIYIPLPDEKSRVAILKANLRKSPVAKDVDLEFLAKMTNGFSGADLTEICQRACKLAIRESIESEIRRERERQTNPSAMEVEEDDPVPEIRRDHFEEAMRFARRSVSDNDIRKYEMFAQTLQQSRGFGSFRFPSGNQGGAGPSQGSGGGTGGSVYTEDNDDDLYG
p97 confirm = confirmation of human p97 ATPase inhibitors. shares compounds with p97 inhibitor. recombinant p97 ATPase, Kinase-Glo ATP luminescence. inhibition, % at 8 µM. 760 compounds, 44% hits. AID 1517;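 active = percent inhibition of p97 ATPase above a set limit, the primary screen's mean plus 3 SD, cut at about 15% in these data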;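 also: 0% = DMSO wells and 100% = wells lacking p97 protein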
Active calls of the source: *; . = no result given.

SMILES	TNAP act hi DEA	TNAP inh noacc	TNAP inh hiacc	PERK inhibitor	Redox H2O2 prof	p97 inhibitor	p97 confirm
Cc1c(C(=O)OCC(=O)Nc2ccc(S(N)(=O)=O)cc2)oc2c1ccc1ccccc12	1	-13	-2	1	0	16*	8
CCOC(=O)c1c(N2C(=O)C=CC2=O)sc(C)c1C	1	-4	0	2	0	15*	6
Cc1[nH][nH]c(=O)c1C(c1ccc(-c2ccccc2C(=O)O)o1)c1c(C)[nH][nH]c1=O	0.8	32	25	0	0	22*	24*
COc1ccc(C(=O)COC(=O)CNC(=O)c2cc(OC)cc(OC)c2)cc1	1	-16	2	0	0	-2	.
Cc1ccc(S(=O)(=O)Nc2nc3c(s2)C(=O)CC(C)(C)C3)cc1	1	-5	-3	1	-1	16*	5
O=C(COC(=O)c1ccc2c(c1Cl)C(=O)c1ccccc1C2=O)NC1CC1	1	-4	3	-1	0	25*	22*
COCCNc1cc(C)nc2cc(-c3ccc(C)cc3)nn12	1.1	-40	-7	0	0	1	.
O=c1cc2oc3cc(O)c(O)cc3c(-c3ccccc3O)c-2cc1O	.	.	.	3.1*	.	29*	36*
Cc1ccc(-c2nnn3c2nc(Cl)c2ccccc23)cc1	1	-16	-4	1	0	17*	8
O=C(C#Cc1cccc([N+](=O)[O-])c1)c1ccccc1	1	-9	4	1	0	21*	25*
Cn1cc(C(=O)c2ccc(Cl)cc2Cl)cc1C(=O)N/N=C(\N)COc1ccc(Cl)cc1	.	.	.	0	.	18*	20*
Nc1cc2nn(-c3ccccc3)nc2cc1Cl	1	-6	5	2	-1	19*	9
Cc1ccc(NC(=O)COC(=O)CCc2nc3ccccc3c(=O)[nH]2)cc1Cl	1	-10	-4	1	0	16*	1
COc1cc(NS(=O)(=O)c2ccc(NC(=O)C34CC5CC(CC(C5)C3)C4)cc2)ncn1	1	-8	-2	0	0	-5	.
Cc1cc(C)c2nc(NC(=O)c3cc(C)on3)sc2c1	1	-17	-3	0	0	-6	.
CCC(=O)Nc1c(S(=O)(=O)c2ccc(C)cc2)c2nc3ccccc3nc2n1C(C)c1ccccc1 (stereo not given)	1	-20	-4	-1	0	-6	.
CCCn1nc([N+](=O)[O-])c(C(C#N)c2nc3ccccc3o2)c(Cl)c1=O (stereo not given)	0.6	36	40	1	1	2	.
CC(C)c1nnc(NC(=O)C2CCCCC2)s1	1	-6	-3	1	0	16*	2
CC(=O)Nc1ccc2c(c1)OCO2	1	-10	-4	1	0	7	.
Nc1c(-c2ccccc2)c(CSc2nc3ccccc3[nH]2)nn1-c1cccc(C(=O)O)c1	1.1	-15	-7	0	0	16*	7
Cn1c(SCC(=O)N2CCCc3ccccc32)nnc1-c1c[nH]c2ccccc12	1	-13	0	-1	3	16*	6
CCOC(=O)C1CCN(S(=O)(=O)c2cn(C)c(=O)n(C)c2=O)CC1	1.1	-1	-8	1	0	2	.
Nc1nc(=S)c2ncn(C3OC(CO)C(O)C3O)c2[nH]1 (stereo not given)	.	.	.	0	.	7	.
CCn1c(NCc2cc(Cl)ccc2O)nc2ccccc21	.	.	.	1	.	-1	.
O=C(O)c1cccc(NC2=Nc3cccc4cccc2c34)c1	.	.	.	2	.	16*	10
SMILES	TNAP act hi DEA	TNAP inh noacc	TNAP inh hiacc	PERK inhibitor	Redox H2O2 prof	p97 inhibitor	p97 confirm
COc1ccccc1CCc1nnc(CCC(=O)NC(C)Cc2cccnc2)o1 (stereo not given)	1	-9	-4	2	-1	4	.
C=CCNCC(O)COc1ccc(C(C)=O)cc1OC (stereo not given)	.	.	.	1	.	18*	10
CC(C)c1nc(SCC(=O)NCc2ccccc2)n[nH]1	1	-3	-2	2	0	1	.
Cc1ccc(S(=O)(=O)c2c(N)n(CCCO)c3nc4ccccc4nc23)cc1	1	-5	-5	-2	0	-1	.
O=C(N/N=C/C(Br)=C/c1ccccc1)C(O)c1ccccc1 (stereo not given)	.	.	.	0	.	-8	.
O=C1C(Nc2ccc(O)cc2)=C/C(=N/S(=O)(=O)c2cccs2)c2ccccc21	0.9	12	13	-2	0	13	.
N#C/C(=C/c1ccc(-c2ccc(C(=O)O)c(Cl)c2)o1)C(=O)NCC1CCCO1 (stereo not given)	1	0	-3	1	0	27*	37*
Cc1nnc2sc(SCC(=O)Nc3nccs3)nn2c1=O	1	-28	1	0	0	-1	.
Oc1ccc(/C=N/NC(=S)Nc2cccnc2)c(O)c1O	.	.	.	0	.	20*	20*
O=C(Nc1cccs1)OCCN1CCN(Cc2ccccc2)CCC1=O	1.1	-11	-8	0	1	5	.
Cc1csc2c(=O)sc(NC(=O)c3cccs3)nc12	.	.	.	1	.	34*	28*
O=[n+]1c2c(n([O-])c3ccccc31)CCCC2	1	7	-2	0	0	15*	4
O=C(CSc1ccccc1)N1CCN(c2ccccn2)CC1	1	-5	-1	1	-1	1	.
COc1cccc(Nc2ccccc2C(=O)O)c1	1.1	-10	-6	1	-1	16*	5
COC(=O)c1ccccc1NC(=S)NC(=O)c1ccccc1C	1	-6	-3	0	-8	36*	39*
CC(C)c1ccc2c(c1)CCC1C(C)(CN)CCCC21C (stereo not given)	.	.	.	1	.	22*	14
O=C(Nc1ccc(N2CCOCC2)cc1)Nc1ccc2nc(-c3ccco3)c(-c3ccco3)nc2c1	0.9	22	8	-1	1	3	.
COc1cc(C)ccc1S(=O)(=O)N1CCN(C23CC4CC(CC(C4)C2)C3)CC1	1.1	-4	-5	-1	0	-4	.
